Assay results reported in ChEMBL document CHEMBL3352365, “Formononetin attenuates osteoclastogenesis via suppressing the RANKL-induced activation of NF-κB, c-Fos, and nuclear factor of activated T-cells cytoplasmic 1 signaling pathway” (J Nat Prod, 2014).
The source made the active and inactive calls. The calls are words filed in the database; no cut-off is given here.

Assays:
[1] = biological target: T1, Tumor necrosis factor ligand superfamily member 11 (Mus musculus) (UniProt O35235); assay: Inhibition of RANKL-induced NFATc1 protein expression in ICR mouse BMMC at 1 to 20 uM incubated for 12 hrs by Western blotting method; format: functional
T1 sequence (whole entry): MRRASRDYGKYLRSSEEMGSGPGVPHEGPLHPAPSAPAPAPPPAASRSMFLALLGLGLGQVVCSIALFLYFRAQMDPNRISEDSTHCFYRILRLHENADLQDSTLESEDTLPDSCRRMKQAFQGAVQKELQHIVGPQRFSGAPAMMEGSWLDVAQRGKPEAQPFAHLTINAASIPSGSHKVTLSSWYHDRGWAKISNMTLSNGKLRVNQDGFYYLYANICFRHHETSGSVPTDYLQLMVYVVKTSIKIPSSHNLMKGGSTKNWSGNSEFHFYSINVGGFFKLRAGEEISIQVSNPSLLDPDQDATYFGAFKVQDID

[2] = biological target: T1, Tumor necrosis factor ligand superfamily member 11 (Mus musculus); assay: Inhibition of RANKL-stimulated JNK in ICR mouse BMMC assessed as reduction in c-Jun phosphorylation at 1 to 20 uM incubated for 12 hrs by Western blotting method
BMMC [3] = assay: Inhibition of RANKL/M-CSF-stimulated osteoclastogenesis in ICR mouse BMMC assessed as reduction in TRAP positive multinucleated cells at 1 to 20 uM incubated for 7 days by light microscopy; format: functional
How it was run: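 JNK inhibitor SP600125 used as reference. For blots, BMMs were incubated with RANKL 100 ng/mL for 12 h, then SP600125 for 4 h; lysates probed for phospho-c-Jun, c-Jun, c-Fos and NFATc1, with β-actin as control. For TRAP counts, BMMs were given RANKL 1 h, then SP600125 (1, 10, 20 μM) with M-CSF 30 ng/mL.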

[4] = biological target: T1, Tumor necrosis factor ligand superfamily member 11 (Mus musculus); assay: Inhibition of RANKL-induced c-FOS protein expression in ICR mouse BMMC at 1 to 20 uM incubated for 12 hrs by Western blotting method; format: functional
[5] = biological target: RAC-alpha serine/threonine-protein kinase (Mus musculus) (UniProt P31750); assay: Inhibition of RANKL-stimulated AKT phosphorylation in ICR mouse BMMC at 1 to 10 uM incubated for 12 hrs by Western blotting method
How it was run: (§1)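 BMMs stimulated with RANKL (100 ng/mL) for 1 h, then treated for 12 h. Whole-cell lysates run on 10% SDS-PAGE and probed (1:1000) for phospho- and total AKT, ERK, JNK and p38, with ECL detection. Blots representative of at least two experiments.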

[6] = biological target: Transcription factor p65 (Mus musculus) (UniProt Q04207); assay: Inhibition of RANKL-stimulated NFkappaB p65 phosphorylation in ICR mouse BMMC at 1 to 10 uM incubated for 4 hrs by Western blotting method
[7] = biological target: T2, Nuclear factor NF-kappa-B complex (Homo sapiens) (UniProt Q00653+P19838+Q04206); assay: Inhibition of RANKL-stimulated NFkappaB (unknown origin) expressed in ICR mouse BMMC assessed as reduction in transcriptional activity at 1 to 10 uM incubated for 12 hrs by SEAP based reporter gene assay relative to untreated control
How it was run: (§2)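 BMMs (5 × 10^5 cells/well) stimulated with RANKL 100 ng/mL for 1 h, then transfected (Lipofectamine 2000) with 300 ng pNF-κB-SEAP-NPT (four NF-κB sites) or control SEAP-NPT. After 24 h, treated (0, 1, 5, 10 μM) for 12 h at 37 °C with M-CSF and RANKL. Supernatant SEAP fluorescence read at ex 360/em 449 nm, given as % of control. Two experiments.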

[8] = (§3) Inhibition of RANKL/M-CSF-stimulated IL-1beta protein expression in ICR mouse BMMC at 1 to 10 uM incubated for 48 hrs by ELISA method relative to untreated control; format: functional
How it was run: (§4)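 BMMs (3 × 10^5 cells/well) prestimulated with RANKL 100 ng/mL for 1 h, then treated (1, 5, 10 μM) with M-CSF 30 ng/mL. Cytokines and chemokines in culture medium measured by ELISA. Methods give 7 days of treatment; legend gives 48 h. Mean ± SEM of two independent experiments; Student's t test.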

BMMC [9] = assay: as §3; format: functional; how it was run: as §4
[10] = (§5) Inhibition of RANKL/M-CSF-stimulated TNFalpha protein expression in ICR mouse BMMC at 1 to 10 uM incubated for 48 hrs by ELISA method relative to untreated control; format: functional; how it was run: as §4
BMMC [11] = assay: as §5; format: functional; how it was run: as §4
[12] = Inhibition of RANKL protein expression in ICR mouse BMMC co-cultured with primary osteoblasts at 1 to 10 uM incubated for 48 hrs by ELISA method relative to untreated control; format: functional
How it was run: (§6)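 Coculture of BMMs (3 × 10^5 cells/well) with calvarial osteoblasts from 1-day-old mice (2.5 × 10^4 cells/well). Cells prestimulated with RANKL 100 ng/mL for 1 h, then treated for 48 h with M-CSF 30 ng/mL present. RANKL measured in cell lysate and OPG in culture medium, both by ELISA. Mean ± SEM of two independent experiments; Student's t test.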

[13] = (§7) Inhibition of RANKL/M-CSF-stimulated MIP-1alpha protein expression in ICR mouse BMMC at 1 to 10 uM incubated for 48 hrs by ELISA method relative to untreated control; format: functional; how it was run: as §4
BMMC [14] = assay: as §7; format: functional; how it was run: as §4
[15] = biological target: T1, Tumor necrosis factor ligand superfamily member 11 (Mus musculus); assay: Inhibition of RANKL-induced NFATc1 protein expression in ICR mouse BMMC at 1 to 10 uM incubated for 12 hrs by Western blotting method; format: functional
How it was run: (§8)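 BMMs prestimulated with RANKL 100 ng/mL for 12 h, then treated at the indicated times and concentrations. Whole-cell lysates (20 μg/lane) run on 10% SDS-PAGE and blotted to nitrocellulose. Probed with anti-c-Fos and anti-NFATc1 (1:1000), β-actin as internal control, ECL detection.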

[16] = (§9) Inhibition of RANKL/M-CSF-stimulated RANTES protein expression in ICR mouse BMMC at 1 to 10 uM incubated for 48 hrs by ELISA method relative to untreated control; format: functional; how it was run: as §4
BMMC [17] = assay: as §9; format: functional; how it was run: as §4
[18] = biological target: T2, Nuclear factor NF-kappa-B complex (Homo sapiens); assay: Inhibition of RANKL-stimulated NFkappaB (unknown origin) expressed in ICR mouse BMMC assessed as reduction in transcriptional activity at 1 to 10 uM incubated for 12 hrs by SEAP based reporter gene assay; how it was run: as §2
BMMC [19] = assay: Inhibition of RANKL/M-CSF-stimulated osteoclastogenesis in ICR mouse BMMC assessed as reduction in TRAP positive multinucleated cells at 1 to 10 uM incubated for 7 days by light microscopy; format: functional
How it was run: (§10)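 BMMs from 6-week-old ICR mouse femurs/tibiae (M-CSF expanded; 5 × 10^5 cells/well) stimulated with RANKL 100 ng/mL for 1 h, then treated (1, 5, 10 μM) with M-CSF 30 ng/mL for 7 days. Fixed and TRAP-stained; TRAP+ cells with ≥3 nuclei counted by light microscopy. Mean ± SEM, two experiments.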

[20] = biological target: T1, Tumor necrosis factor ligand superfamily member 11 (Mus musculus); assay: Inhibition of RANKL-induced NFATc1 mRNA expression in ICR mouse BMMC at 5 uM incubated for 12 hrs by qRT-PCR method; format: functional
How it was run: (§11)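 BMMs stimulated with RANKL (100 ng/mL) for 12 h, then treated at the indicated times and concentrations. c-Fos and NFATc1 mRNA quantified by real-time PCR.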

[21] = biological target: T1, Tumor necrosis factor ligand superfamily member 11 (Mus musculus); assay: Inhibition of RANKL-stimulated IkappaBalpha degradation in ICR mouse BMMC at 1 to 10 uM incubated for 4 hrs by Western blotting method
[22] = (§12) Inhibition of RANKL/M-CSF-stimulated IL-6 protein expression in ICR mouse BMMC at 1 to 10 uM incubated for 48 hrs by ELISA method relative to untreated control; format: functional; how it was run: as §4
BMMC [23] = assay: as §12; format: functional; how it was run: as §4
[24] = biological target: T1, Tumor necrosis factor ligand superfamily member 11 (Mus musculus); assay: Inhibition of RANKL-stimulated ERK phosphorylation in ICR mouse BMMC at 1 to 10 uM incubated for 12 hrs by Western blotting method; how it was run: as §1
[25] = biological target: T1, Tumor necrosis factor ligand superfamily member 11 (Mus musculus); assay: Inhibition of RANKL-stimulated JNK phosphorylation in ICR mouse BMMC at 1 to 10 uM incubated for 12 hrs by Western blotting method; how it was run: as §1
[26] = biological target: T1, Tumor necrosis factor ligand superfamily member 11 (Mus musculus); assay: Inhibition of RANKL-induced c-FOS protein expression in ICR mouse BMMC at 1 to 10 uM incubated for 12 hrs by Western blotting method; format: functional; how it was run: as §8
[27] = Toxicity against ICR mouse BMMC assessed as reduction in cell viability up to 100 uM after 72 hrs by WST8 assay
How it was run: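 BMMs cultured with RANKL (100 ng/mL) and test compound at 0, 1, 5, 10 and 100 μM for 72 h. Viability read by WST-8 (CCK-8) assay.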

[28] = biological target: T1, Tumor necrosis factor ligand superfamily member 11 (Mus musculus); assay: Inhibition of RANKL-induced c-FOS mRNA expression in ICR mouse BMMC at 5 uM incubated for 12 hrs by qRT-PCR method; format: functional; how it was run: as §11
[29] = biological target: MAP kinase p38 (Mus musculus) (UniProt P47811+O08911+Q9WUI1+Q9Z1B7); assay: Inhibition of RANKL-stimulated p38 phosphorylation in ICR mouse BMMC at 1 to 10 uM incubated for 12 hrs by Western blotting method; format: protein assay; how it was run: as §1
[30] = (§13) Inhibition of RANKL/M-CSF-stimulated MCP1 protein expression in ICR mouse BMMC at 1 to 10 uM incubated for 48 hrs by ELISA method relative to untreated control; format: functional; how it was run: as §4
BMMC [31] = assay: as §13; format: functional; how it was run: as §4
BMMC [32] = assay: Inhibition of RANKL protein expression in ICR mouse BMMC co-cultured with primary osteoblasts at 1 to 10 uM incubated for 48 hrs by ELISA method; format: functional; how it was run: as §6
Osteoblast = assay: Increase in OPG protein expression in RANKL-stimulated mouse primary osteoblasts co-cultured with ICR mouse BMMC at 1 to 10 uM incubated for 48 hrs by ELISA method relative to untreated control; format: functional; how it was run: as §6
[33] = Inhibition of RANKL/M-CSF-stimulated osteoclastogenesis in ICR mouse BMMC assessed as reduction in TRAP positive multinucleated cells at 1 to 10 uM incubated for 7 days by light microscopy relative to untreated control; format: functional; how it was run: as §10

T2 sequence (P19838 whole entry, looked up): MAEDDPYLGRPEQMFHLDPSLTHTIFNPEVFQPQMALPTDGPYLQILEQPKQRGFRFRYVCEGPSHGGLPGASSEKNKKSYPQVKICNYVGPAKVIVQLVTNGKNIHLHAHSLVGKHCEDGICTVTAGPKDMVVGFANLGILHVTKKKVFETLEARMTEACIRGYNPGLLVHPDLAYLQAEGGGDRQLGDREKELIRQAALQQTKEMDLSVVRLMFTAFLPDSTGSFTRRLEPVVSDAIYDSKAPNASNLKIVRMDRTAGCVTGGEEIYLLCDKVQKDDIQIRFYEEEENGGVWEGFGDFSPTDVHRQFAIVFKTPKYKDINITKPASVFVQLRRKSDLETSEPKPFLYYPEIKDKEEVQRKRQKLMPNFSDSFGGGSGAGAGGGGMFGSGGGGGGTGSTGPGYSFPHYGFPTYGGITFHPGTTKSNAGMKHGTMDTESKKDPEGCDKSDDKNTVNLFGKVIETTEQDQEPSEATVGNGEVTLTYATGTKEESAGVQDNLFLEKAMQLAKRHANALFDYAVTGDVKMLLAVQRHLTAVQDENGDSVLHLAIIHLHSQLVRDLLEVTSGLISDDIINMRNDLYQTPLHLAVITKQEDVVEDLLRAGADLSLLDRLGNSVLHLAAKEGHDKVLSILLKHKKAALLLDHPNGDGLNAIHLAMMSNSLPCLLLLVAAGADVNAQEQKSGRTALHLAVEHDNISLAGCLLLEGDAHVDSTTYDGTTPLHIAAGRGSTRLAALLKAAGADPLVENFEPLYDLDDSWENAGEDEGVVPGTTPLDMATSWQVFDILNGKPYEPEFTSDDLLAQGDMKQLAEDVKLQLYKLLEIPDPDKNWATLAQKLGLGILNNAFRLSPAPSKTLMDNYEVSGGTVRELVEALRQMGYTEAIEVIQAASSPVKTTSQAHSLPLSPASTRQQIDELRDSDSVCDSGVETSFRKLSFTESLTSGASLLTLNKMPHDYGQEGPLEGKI
T2 sequence (Q00653 whole entry, looked up): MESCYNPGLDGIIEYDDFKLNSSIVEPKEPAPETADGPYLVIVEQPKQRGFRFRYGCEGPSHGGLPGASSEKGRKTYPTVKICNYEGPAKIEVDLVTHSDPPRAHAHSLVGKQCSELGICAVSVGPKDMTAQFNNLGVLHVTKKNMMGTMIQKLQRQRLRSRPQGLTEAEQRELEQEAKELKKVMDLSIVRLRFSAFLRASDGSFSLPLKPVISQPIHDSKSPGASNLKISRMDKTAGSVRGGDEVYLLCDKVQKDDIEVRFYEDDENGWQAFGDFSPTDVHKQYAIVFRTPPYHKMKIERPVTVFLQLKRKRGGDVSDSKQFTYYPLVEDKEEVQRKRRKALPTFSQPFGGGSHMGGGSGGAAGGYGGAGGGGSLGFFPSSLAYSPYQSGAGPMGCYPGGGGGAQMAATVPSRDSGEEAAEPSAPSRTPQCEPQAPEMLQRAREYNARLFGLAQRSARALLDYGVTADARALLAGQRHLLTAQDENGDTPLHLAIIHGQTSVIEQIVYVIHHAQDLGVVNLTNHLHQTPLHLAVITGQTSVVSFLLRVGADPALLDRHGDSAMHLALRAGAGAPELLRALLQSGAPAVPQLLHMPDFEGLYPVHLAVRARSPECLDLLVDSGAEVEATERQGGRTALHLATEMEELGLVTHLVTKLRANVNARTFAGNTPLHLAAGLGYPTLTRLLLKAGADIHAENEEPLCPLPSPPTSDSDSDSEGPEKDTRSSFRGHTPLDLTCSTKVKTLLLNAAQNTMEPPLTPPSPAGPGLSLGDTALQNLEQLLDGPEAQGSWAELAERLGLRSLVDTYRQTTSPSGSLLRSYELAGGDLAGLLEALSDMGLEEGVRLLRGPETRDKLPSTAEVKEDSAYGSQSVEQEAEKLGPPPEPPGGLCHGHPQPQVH
T2 sequence (Q04206 whole entry, looked up): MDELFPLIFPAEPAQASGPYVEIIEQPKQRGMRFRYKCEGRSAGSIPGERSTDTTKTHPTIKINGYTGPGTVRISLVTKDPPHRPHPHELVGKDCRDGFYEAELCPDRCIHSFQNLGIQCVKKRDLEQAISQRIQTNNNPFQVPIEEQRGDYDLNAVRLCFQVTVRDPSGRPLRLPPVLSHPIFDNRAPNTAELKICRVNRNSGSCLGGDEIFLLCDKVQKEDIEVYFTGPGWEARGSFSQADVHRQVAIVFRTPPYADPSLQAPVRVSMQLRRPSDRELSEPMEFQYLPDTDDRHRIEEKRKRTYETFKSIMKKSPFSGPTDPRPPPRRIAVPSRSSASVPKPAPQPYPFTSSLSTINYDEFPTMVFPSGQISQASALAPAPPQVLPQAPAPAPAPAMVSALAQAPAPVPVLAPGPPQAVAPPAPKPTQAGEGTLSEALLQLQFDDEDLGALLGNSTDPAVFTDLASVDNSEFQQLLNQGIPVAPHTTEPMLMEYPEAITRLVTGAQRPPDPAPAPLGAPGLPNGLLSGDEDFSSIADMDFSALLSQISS
Transcription factor p65 (Mus musculus), sequence (Q04207 whole entry): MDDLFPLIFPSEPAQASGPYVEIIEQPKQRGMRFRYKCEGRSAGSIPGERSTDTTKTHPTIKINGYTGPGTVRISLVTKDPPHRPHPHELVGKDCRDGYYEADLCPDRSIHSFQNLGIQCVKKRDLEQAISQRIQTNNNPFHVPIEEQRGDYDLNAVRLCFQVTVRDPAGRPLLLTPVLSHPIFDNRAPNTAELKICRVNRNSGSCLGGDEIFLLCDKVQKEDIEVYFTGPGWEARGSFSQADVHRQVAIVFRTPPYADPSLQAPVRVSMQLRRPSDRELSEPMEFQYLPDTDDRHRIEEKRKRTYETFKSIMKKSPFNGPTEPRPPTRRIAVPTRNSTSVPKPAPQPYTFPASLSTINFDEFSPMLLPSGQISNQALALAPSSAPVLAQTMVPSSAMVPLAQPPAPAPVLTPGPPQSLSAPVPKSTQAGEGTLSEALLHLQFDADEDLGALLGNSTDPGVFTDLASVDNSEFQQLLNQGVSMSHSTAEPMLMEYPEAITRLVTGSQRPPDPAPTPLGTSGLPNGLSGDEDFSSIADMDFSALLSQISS
RAC-alpha serine/threonine-protein kinase (Mus musculus), sequence (P31750 whole entry): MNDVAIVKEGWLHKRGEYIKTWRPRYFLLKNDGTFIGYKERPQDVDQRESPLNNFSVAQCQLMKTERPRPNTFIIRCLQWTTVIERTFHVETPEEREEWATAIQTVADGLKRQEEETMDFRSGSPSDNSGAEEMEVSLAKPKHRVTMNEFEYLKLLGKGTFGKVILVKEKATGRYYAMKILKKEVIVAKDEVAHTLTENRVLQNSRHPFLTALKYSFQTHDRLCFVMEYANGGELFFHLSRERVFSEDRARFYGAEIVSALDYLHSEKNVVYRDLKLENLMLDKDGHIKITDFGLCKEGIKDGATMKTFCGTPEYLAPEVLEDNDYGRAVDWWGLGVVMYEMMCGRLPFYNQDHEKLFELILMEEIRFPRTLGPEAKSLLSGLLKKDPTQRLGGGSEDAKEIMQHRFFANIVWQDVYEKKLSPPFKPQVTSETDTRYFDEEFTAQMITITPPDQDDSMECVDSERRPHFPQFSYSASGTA

Oc1c2ccccc2c2c3c(cccc13)N=N2
inhibition [1]: Active | inhibition [2]: Active | inhibition (BMMC [3]): Active | inhibition [4]: Active

COc1ccc(-c2coc3cc(O)ccc3c2=O)cc1 [FORMONONETIN]
inhibition [5]: Dose-dependent effect | inhibition [6]: Active | fold change (FC) [7]: 1.3 | inhibition (INH) [8]: 25.1% | inhibition (BMMC [9]): Dose-dependent effect | inhibition (INH) [10]: 27.1% | inhibition (BMMC [11]): Dose-dependent effect | fold change (FC) [12]: 1.5 | inhibition (INH) [13]: 23.1% | inhibition (BMMC [14]): Dose-dependent effect | inhibition [15]: Dose-dependent effect | inhibition (INH) [16]: 7.1% | inhibition (BMMC [17]): Dose-dependent effect | inhibition [18]: Dose-dependent effect | inhibition (BMMC [19]): Dose-dependent effect | inhibition [20]: Active | inhibition [21]: Active | inhibition (INH) [22]: 9.2% | inhibition (BMMC [23]): Dose-dependent effect | inhibition [24]: Dose-dependent effect | inhibition [25]: Dose-dependent effect | inhibition [26]: Dose-dependent effect | Activity [27]: Non-toxic | inhibition [28]: Active | inhibition [29]: Dose-dependent effect | inhibition (INH) [30]: 27.4% | inhibition (BMMC [31]): Dose-dependent effect | inhibition (BMMC [32]): Dose-dependent effect | fold change (FC) (Osteoblast): 1.2 | fold change (FC) [33]: 1.3
